# PubChem BioAssay AID602394 (Broad Institute, 2012)
# Values joined by “and” are separate entries in the source; they are usually repeats but may differ in a detail not shown here. Equal values may be shown once. Active and inactive are the calls of the source.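 How the source made its calls: active means falling signal, meaning toxicity, with AC50 at or below twice the top valid dose for that sample; inconclusive means flat curve showing 30 to 70% toxicity, or poor fit; inactive means the rest.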
# System: NIH 3T3 fibroblast viability, Alamar Blue fluorescence, 48 h
# Test: cytotoxicity in NIH 3T3 fibroblasts, dose response, cytotoxicity control for antifungal single agent project, cell-based, dry powder, set 2, plate reader (AID 602394)
# Details: not given
# Procedure, shortened: (§1)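 Test system – NIH 3T3 mouse fibroblast cells · Measured by – Alamar Blue fluorescence at 1:200 final, Ex 544 nm, Em 590 nm · Control set – geldanamycin at 10 µM as inhibition control · Schedule – 48 h treatment at 37 °C, 2–3 h Alamar Blue · Compound dosing – dose series topping at 26 µM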
row,SMILES,AC50
1,CCOC(=O)N1C(=O)C2(CCCCC2)N(c2ccc(C(C)(C)C)cc2)C1=S,16.5 µM
2,CCCC(=O)N1C(=O)C2(CCCCC2)N(c2ccc(C)cc2)C1=S,18.8 µM
3,CCOC(=O)N1C(=O)C2(CCCCC2)N(c2ccc(CC)cc2)C1=S,19.5 µM
4,CCOC(=O)N1C(=O)C2(CCCCC2)N(c2ccc(C(C)C)cc2)C1=S,13.8 µM
5,Cc1ccc(N2CC(=O)NC2=S)cc1,20.7 µM
6,CCCCN1C(=O)N(c2ccc(C)cc2)C2(CCCCC2)C1=S,20.9 µM
7,CCOC(=O)N1C(=O)C2(CCCCC2)N(c2ccc(C(F)(F)F)cc2)C1=S,12.5 µM
8,Cc1ccc(N2C(=S)N(C(=O)OCc3ccccc3)C(=O)C23CCCCC3)cc1,6.98 µM
9,Cc1ccc(N2C(=S)N(C(=O)OC(C)C)C(=O)C23CCCCC3)cc1,> 52 µM (inactive)
10,CCCCN1C(=O)C2(CCCCC2)N(c2ccc(C)cc2)C1=S,24.2 µM
11,CCOC(=O)N1C(=S)N(c2ccc(C)cc2)C2(CCCCC2)C1=NCc1ccccc1,> 52 µM (inactive)
12,CCOC(=O)N1C(=O)C2(CCCCC2)N(c2ccc(Cl)cc2)C1=S,22.3 µM
13,CCOC(=O)N1C(=O)C2(CCCCC2)N(c2ccc(-c3ccccc3)cc2)C1=S,9.81 µM
14,CCOC(=O)N1C(=O)C2(CCCCC2)N(c2cccc(C)c2)C1=S,24.2 µM

# System: not listed separately
# Test: as above
# Details: NIH 3T3 fibroblast viability, Alamar Blue fluorescence, 48 h; at 2.6 µM (top of the series)
# Procedure, shortened: as §1
row,SMILES,"activity change, negative = toxicity"
1,CC1/C=C/C=C\C=C\C=C\C=C\C=C\C=C\C(O[C@H]2OC(C)C(O)C(N)C2O)CC2OC(O)(CC(O)CC(O)C(O)CCC(O)CC(O)CC(=O)OC(C)C(C)C1O)CC(O)C2C(=O)O (stereo partly drawn),-14.9% (inactive)

# Same assay, conditions: NIH 3T3 fibroblast viability, Alamar Blue fluorescence, 48 h; at 26 µM (top of the series)
row,SMILES,"activity change, negative = toxicity"
1,Cc1ccc(N2C(=S)NC(=O)C23CCCCC3)cc1,12.5% (inactive)
2,Cc1ccc(N2C(=O)C(=O)NC2=S)cc1,3.56% (inactive)
3,O=C1NC(=S)N(Cc2ccccc2)C12CCCCC2,5.77% (inactive)
4,CCOC(=O)N1C(=O)C2(CCCCC2)N(Cc2ccccc2)C1=S,-2.91% (inactive)
5,CCOC(=O)N1C(=O)C2(CCOCC2)N(c2ccc(C)cc2)C1=S,8.99% (inactive)
6,CCOC(=O)N1C(=S)NC(=O)C12CCCCC2,2.71% (inactive)
7,CCOC(=O)N1C(=O)C2(CCCCC2)NC1=S,4.41% (inactive)
8,CCOC(=O)N1C(=O)C2(CCCCC2)N(c2ccc(C#N)cc2)C1=S,10.9% (inactive)
9,CCCc1ccc(N2C(=S)N(C(=O)OCC)C(=O)C23CCCCC3)cc1,-15.8% (inactive)
10,Cc1ccc(N2C(=S)N(C)C(=O)C23CCCCC3)cc1,-4.95% (inactive) and -14.4% (inactive)
11,CC(C)N1C(=S)NC(=O)C12CCCCC2,47.5% (inactive)
12,Cc1ccc(N2C(=S)N(S(C)(=O)=O)C(=O)C23CCCCC3)cc1,-8.26% (inactive)
13,Cc1ccc(N2C(=S)NC(=O)C23CCC3)cc1,25% (inactive)
14,Cc1ccc(N2C(=O)NC(=O)C23CCCCC3)cc1,-10.2% (inactive)
15,CCOC(=O)N1C(=O)C2(CCCCC2)N(c2ccc(F)cc2)C1=S,-18.1% (inactive)
16,O=C1NC(=S)NC12CCCCC2,3.57% (inactive)
17,Cc1ccc(N2C(=O)N(C)C(=O)C23CCCCC3)cc1,-27.1% (inactive)

row,SMILES,"activity change, negative = toxicity"
1,CCCCN1C(=O)N(c2ccc(C)cc2)C2(CCCCC2)C1=O,-35.3% (inactive)
2,CCOC(=O)N1C(=O)C2(CCCCC2)N(c2ccc(OC)cc2)C1=S,21.1% (inactive)
3,Cc1ccc(N2C(=S)NC(=O)C2(C)C)cc1,-5% (inactive)
4,O=C1NC(=S)N(c2ccc(F)cc2)C12CCCCC2,10.6% (inactive)
5,Cc1ccc(N2C(=O)C3(CCCCC3)NC2=S)cc1,-13% (inactive)
6,CCOC(=O)N1C(=O)C2(CCCCC2)N(c2ccccc2)C1=S,17.3% (inactive)
7,CCOC(=O)N1C(=O)C2(CCCCC2)N(c2ccccc2C)C1=S,-14% (inactive)
8,CCOC(=O)N1C(=O)C2(CCC2)N(c2ccc(C)cc2)C1=S,-6.41% (inactive)
9,CCOC(=O)N1C(=O)C2(CCCCC2)N(C(C)C)C1=S,-8.87% (inactive)
10,CCOC(=O)N1C(=O)C(C)(C)N(c2ccc(C)cc2)C1=S,14.6% (inactive)
11,CCOC(=O)N1C(=O)N(c2ccc(C)cc2)C2(CCCCC2)C1=O,7.79% (inactive)
12,Cc1ccc(N2CC(=O)NC2=O)cc1,22.5% (inactive)
13,Cc1ccc(N2C(=S)N(C(=O)Oc3ccccc3)C(=O)C23CCCCC3)cc1,0.942% (inactive)
14,O=C1NC(=S)N(c2ccccc2)C12CCCCC2,52.9% (inactive)
15,Cc1ccc(N2C(=S)NC(=O)C23CCOCC3)cc1,29.4% (inactive)
16,CCOC(=O)N1C(=O)C2(CCCC2)N(c2ccc(C)cc2)C1=S,8.13% (inactive)
